Assay results from article PMC5908721 (Journal of medicinal chemistry, 2018).

Tests used:
MV4-11 cells [1] = test: Western blot analysis in MV4-11 cells; type: cell-based; conditions: for Level of HDAC6: ≥0.5 μM 13e or 5 μM SAHA
Method in brief: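 MV4-11 cells (1,500,000/well) are grown 12 h, then treated with test compound, mainly for 24 h (0.25–2 μM; 5 μM SAHA as reference). For p53, 0.5 μM is given for 6 or 12 h, and bortezomib is co-treated for 6 h. Cells are lysed in RIPA, sonicated, centrifuged, BCA-normalized, and run on 4–12% Bis-Tris gels. Blots are probed overnight at 4 °C with primary antibodies (1/1000), with actin as loading control (n ≥ 2).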

HDAC1 [2] = molecular target: T1, HDAC1 (Homo sapiens, UniProt Q13547); test: In vitro HDACs inhibition fluorescence assay, HDAC1; type: biochemical; conditions: preincubation 15, 30, 60, 90 min
T1 sequence (Q13547 whole entry): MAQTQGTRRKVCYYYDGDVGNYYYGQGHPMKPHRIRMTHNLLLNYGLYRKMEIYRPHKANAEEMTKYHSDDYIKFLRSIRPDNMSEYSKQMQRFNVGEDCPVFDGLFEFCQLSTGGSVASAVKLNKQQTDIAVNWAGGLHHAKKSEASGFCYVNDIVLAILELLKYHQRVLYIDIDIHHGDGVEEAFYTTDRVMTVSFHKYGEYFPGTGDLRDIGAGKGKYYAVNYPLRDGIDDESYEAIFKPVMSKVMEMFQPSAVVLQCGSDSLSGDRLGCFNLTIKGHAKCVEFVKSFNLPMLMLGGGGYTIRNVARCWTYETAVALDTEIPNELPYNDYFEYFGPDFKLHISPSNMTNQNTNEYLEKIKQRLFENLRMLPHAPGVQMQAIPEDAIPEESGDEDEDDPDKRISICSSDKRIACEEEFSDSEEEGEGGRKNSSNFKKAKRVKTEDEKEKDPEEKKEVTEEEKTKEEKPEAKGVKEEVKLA
Method in brief: (§1)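 Recombinant HDAC enzyme is preincubated with serial test-compound concentrations at 30 °C for 15, 30, 60 or 90 min. Boc-Lys(acetyl)-AMC is added for 2 h at 30 °C. The reaction is stopped with a trypsin/trichostatin A developer, and fluorescence is read after 30 min (ex 360/em 460 nm). Inhibition is taken relative to control wells, and IC50 comes from a variable-slope log(inhibitor)–normalized response fit.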

HDAC2 [3] = molecular target: T2, HDAC2 (Homo sapiens, UniProt Q92769); test: In vitro HDACs inhibition fluorescence assay, HDAC2; type: biochemical; conditions: preincubation 15, 30, 60, 90 min
T2 sequence (Q92769 whole entry): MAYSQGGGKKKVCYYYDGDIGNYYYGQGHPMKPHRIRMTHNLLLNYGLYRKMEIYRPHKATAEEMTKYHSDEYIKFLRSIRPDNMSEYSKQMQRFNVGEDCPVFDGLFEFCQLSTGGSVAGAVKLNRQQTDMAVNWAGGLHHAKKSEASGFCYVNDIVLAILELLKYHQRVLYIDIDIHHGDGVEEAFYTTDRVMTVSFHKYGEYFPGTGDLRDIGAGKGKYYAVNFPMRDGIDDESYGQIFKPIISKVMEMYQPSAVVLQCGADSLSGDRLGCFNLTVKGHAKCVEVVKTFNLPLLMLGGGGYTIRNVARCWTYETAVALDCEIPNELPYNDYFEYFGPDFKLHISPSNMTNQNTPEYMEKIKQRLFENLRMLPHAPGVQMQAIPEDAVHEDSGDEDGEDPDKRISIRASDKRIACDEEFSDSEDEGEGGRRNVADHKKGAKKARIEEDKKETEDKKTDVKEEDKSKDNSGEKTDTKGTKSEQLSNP
Method in brief: as §1

HDAC3 [4] = molecular target: T3, HDAC3 (Homo sapiens, UniProt O15379); test: In vitro HDACs inhibition fluorescence assay, HDAC3; type: biochemical; conditions: preincubation 15, 30, 60, 90 min
T3 sequence (O15379 whole entry): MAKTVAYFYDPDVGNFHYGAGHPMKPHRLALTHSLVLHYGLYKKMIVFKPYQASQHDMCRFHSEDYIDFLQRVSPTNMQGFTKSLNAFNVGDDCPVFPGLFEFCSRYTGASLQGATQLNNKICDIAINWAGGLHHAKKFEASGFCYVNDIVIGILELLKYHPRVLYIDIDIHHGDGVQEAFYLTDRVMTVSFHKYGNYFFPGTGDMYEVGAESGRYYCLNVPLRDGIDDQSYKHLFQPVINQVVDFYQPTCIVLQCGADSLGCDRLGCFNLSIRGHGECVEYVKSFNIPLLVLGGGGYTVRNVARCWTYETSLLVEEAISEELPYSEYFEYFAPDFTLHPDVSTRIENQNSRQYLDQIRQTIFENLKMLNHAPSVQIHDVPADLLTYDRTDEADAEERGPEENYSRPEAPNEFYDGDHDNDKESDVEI
T3 sequence (Q9Y618 395-489 partner limits assumed): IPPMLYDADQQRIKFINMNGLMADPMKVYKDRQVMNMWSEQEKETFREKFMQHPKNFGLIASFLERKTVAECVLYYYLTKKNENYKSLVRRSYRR

HDAC1 [5] = molecular target: T1, HDAC1; test: Recombinant HDAC Vmax study; type: biochemical; conditions: 2 h preincubation
HDAC2 [6] = molecular target: T2, HDAC2; test: Recombinant HDAC Vmax study; type: biochemical; conditions: 2 h preincubation
Method in brief: (§2)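 Recombinant human HDAC is incubated with inhibitor dilutions in HDAC buffer for 2 h at 30 °C. Serially diluted Boc-Lys(acetyl)-AMC is then added. After 2 h, the reaction is quenched with trypsin (5 mg/mL) plus 1 μM TSA solution, and fluorescence is read at 360/460 nm. Vmax and Km come from a Michaelis–Menten fit, and Lineweaver–Burk double-reciprocal plots are derived from them.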

HDAC3 [7] = molecular target: T3, HDAC3; test: Recombinant HDAC Vmax study; type: biochemical; conditions: 2 h preincubation
Method in brief: as §2

MV4-11 cells [8] = test: MV4-11 EC50 analysis / cell viability; type: cell-based
PC-3 cells [9] = test: PC-3 EC50 analysis / cell viability; type: cell-based; conditions: 24 and 48 h
MMP-2/MMP-9 = MMP-2/MMP-9 inhibitory activity; type: biochemical; conditions: read-out: MMP-2/MMP-9, no inhibition at concentrations up to
Method in brief: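 Gelatinase (MMP-2/MMP-9) fluorogenic kit assay. Test compound is added as a 100 μM solution (before mixing), alongside a 40 μM reference MMP inhibitor. Enzyme diluted in activation buffer is added for 10–15 min, then substrate. The mix is incubated at 37 °C for 2 h, and fluorescence is read at ex 320/em 405 nm.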

APN/CD13 = molecular target: T4, APN/CD13 (Sus scrofa, UniProt P15145); test: CD13 inhibition assay; type: biochemical, porcine
T4 sequence (P15145 1-963): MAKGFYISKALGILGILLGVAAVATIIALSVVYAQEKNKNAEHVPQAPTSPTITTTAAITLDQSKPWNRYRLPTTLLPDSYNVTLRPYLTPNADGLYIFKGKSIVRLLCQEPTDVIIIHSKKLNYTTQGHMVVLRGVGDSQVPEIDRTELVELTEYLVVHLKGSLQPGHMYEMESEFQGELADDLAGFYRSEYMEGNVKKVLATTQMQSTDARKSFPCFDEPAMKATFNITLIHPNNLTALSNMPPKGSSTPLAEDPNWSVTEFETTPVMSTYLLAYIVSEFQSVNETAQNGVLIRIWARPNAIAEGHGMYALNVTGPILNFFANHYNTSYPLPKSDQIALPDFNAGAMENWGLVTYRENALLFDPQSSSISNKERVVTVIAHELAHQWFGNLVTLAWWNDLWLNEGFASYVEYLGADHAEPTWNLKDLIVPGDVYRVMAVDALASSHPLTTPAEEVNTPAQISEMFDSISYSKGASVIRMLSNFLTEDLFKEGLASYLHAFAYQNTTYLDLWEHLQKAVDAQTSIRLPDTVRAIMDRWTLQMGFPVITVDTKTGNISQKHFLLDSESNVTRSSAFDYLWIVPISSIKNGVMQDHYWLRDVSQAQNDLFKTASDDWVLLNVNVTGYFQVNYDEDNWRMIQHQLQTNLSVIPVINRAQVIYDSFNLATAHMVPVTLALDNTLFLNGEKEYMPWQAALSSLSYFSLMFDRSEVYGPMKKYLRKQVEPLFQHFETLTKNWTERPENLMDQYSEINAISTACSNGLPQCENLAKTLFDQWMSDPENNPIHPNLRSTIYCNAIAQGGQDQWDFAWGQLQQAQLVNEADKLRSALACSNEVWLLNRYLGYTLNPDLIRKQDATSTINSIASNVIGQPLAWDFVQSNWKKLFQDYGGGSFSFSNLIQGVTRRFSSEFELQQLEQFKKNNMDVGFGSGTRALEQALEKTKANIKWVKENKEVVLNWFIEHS
Method in brief: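 Porcine kidney microsomal aminopeptidase (CD13) is added to test compound at various concentrations. After 5 min, L-leucine-p-nitroanilide substrate is added, and the mix is incubated at 37 °C for 30 min. Absorbance is then read at 405 nm.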

PC-3 cells [10] = test: Western blot analysis in PC-3 cells; type: cell-based; conditions: PC-3, 24 h
Method in brief: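 PC-3 cells (300,000 per well, six-well) grown 12 h, then given test compound at 1 and 2 μM for 24 h; 5 μM reference HDAC inhibitor as positive control. RIPA lysates were sonicated, cleared at 4 °C, and BCA-normalised. Proteins were separated on 4–12% Bis-Tris gels in MES buffer. Primary antibodies were used at 1/1000 overnight at 4 °C, with actin as loading control. Representative of n ≥ 2 experiments.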

MV4-11 cells [11] = test: Cell cycle analysis in MV4-11 cells; type: cell-based; conditions: MV4-11, 24 h
Method in brief: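 MV4-11 cells plated at 1,500,000 per well in six-well plates, grown 12 h, then exposed to test compound for 24 h. Cells were PBS-washed, fixed overnight at 4 °C in cold 75% ethanol, and washed twice in cold PBS. They were RNase A-treated at 37 °C for 30 min, stained with 50 μg/mL propidium iodide (30 min, 4 °C), and analysed by flow cytometry. Representative of n ≥ 2 experiments.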

PC-3 cells [12] = test: Cell cycle analysis in PC-3 cells; type: cell-based; conditions: PC-3, 24 h
Method in brief: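 PC-3 cells (300,000/well) are grown 12 h, then treated with test compound at various concentrations for 24 h. Cells are harvested, PBS-washed, fixed overnight in 75% cold ethanol at 4 °C, and washed in cold PBS. They are then treated with RNase A at 37 °C for 30 min and stained with propidium iodide (50 μg/mL in PBS) for 30 min at 4 °C. DNA content is read by flow cytometry (n ≥ 2).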

PC-3 cells [13] = test: PC-3 cell morphology, phase-contrast light microscope; type: cell-based; conditions: 48 h
Method in brief: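 PC-3 cells in culture flasks are exposed for 48 h to 2 or 10 μM test compound or DMSO vehicle. Cell morphology and attachment are then examined by phase-contrast light microscopy (n ≥ 2).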

[14] = clinical use; cited from earlier work

## O=C(CCCCCCC(=O)Nc1ccccc1)NO [SAHA, vorinostat, reference compound]
MV4-11 cells [1]; MV4-11, 24 h
  Level of HDAC6: nearly absent

## COc1ccc(C(=O)N[C@@H](Cc2c[nH]c3ccccc23)C(=O)NCc2ccc(C(=O)Nc3ccccc3N)cc2)cc1 [Compound 11a, (S)-4-((3-(1H-indol-3-yl)-2-(4-methoxybenzamido)propanamido)-methyl)-N-(2-aminophenyl)benzamide, reference compound]
HDAC1 [2]
  Time dependence of HDAC1 inhibition: time-dependent inhibition
HDAC2 [3]
  Time dependence of HDAC2 inhibition: time-dependent inhibition
HDAC3 [4]
  Time dependence of HDAC3 inhibition: time-dependent inhibition
HDAC1 [5]
  Type of inhibition of HDAC1 (Lineweaver-Burke analysis): competitive inhibition
HDAC2 [6]
  Type of inhibition of HDAC2 (Lineweaver-Burke analysis): mixed-type inhibition
HDAC3 [7]
  Type of inhibition of HDAC3 (Lineweaver-Burke analysis): mixed-type inhibition

## CCCNNC(=O)c1ccc(NC(=O)[C@H](Cc2c[nH]c3ccccc23)NC(=O)c2ccc(OC)cc2)cc1 [Compound 13e, (S)-N-(3-(1H-Indol-3-yl)-1-oxo-1-((4-(2-propylhydrazine-1-carbonyl)phenyl)amino)propan-2-yl)-4-methoxybenzamide]
MV4-11 cells [8]; 10 and 2 μM, 24 and 48 h
  Viable MV4-11 cell population over time (resorufin fluorescence): decreased with time
MV4-11 cells [8]; 48 h treatment at high concentration
  MV4-11 cell death: almost all MV4-11 cells were dead
MV4-11 cells [8]; vs 13b
  MV4-11 antiproliferative activity, times higher than 13b: 4.1 times
PC-3 cells [9]; 2 μM
  Viable PC-3 cell population over time (resorufin fluorescence): slightly increased
PC-3 cells [9]; 10 μM
  Viable PC-3 cell population over time (resorufin fluorescence): remained unchanged
MMP-2/MMP-9
  IC50: > 50 µM
APN/CD13
  IC50: > 50 µM
MV4-11 cells [1]; MV4-11
  Treatment time required for HDAC6 repression: more than 12 h
MV4-11 cells [1]; MV4-11, 0.5 μM
  Time to degradation of p53: ≤ 6 h
MV4-11 cells [1]; MV4-11, 24 h
  HDAC1 level: did not induce down-regulation of class I HDAC1
  Level of acetyl-tubulin: increased
  Level of HDAC6: nearly absent
MV4-11 cells [1]; MV4-11, 24 h, 0.25-2 μM
  Level of acetylated histone H3: markedly increase
  Level of acetylated histone H4: markedly increase
MV4-11 cells [1]; MV4-11, 24 h, 1 and 2 μM
  Cleavage of pro-caspase3 / PARP (apoptosis): caused the cleavage of inactive pro-caspase3
PC-3 cells [10]
  HDAC1 level: did not induce down-regulation of class I HDAC1
PC-3 cells [10]; 1 and 2 μM
  Cleavage of pro-caspase3 / PARP (apoptosis): no observed cleavage of pro-caspase3 or PARP
  HDAC6 level and acetylated tubulin level: did not induce down-regulation of HDAC6 nor increase the level of acetylated tubulin
MV4-11 cells [11]
  Cell cycle effect: induced G1/S and sub-G1 cell cycle arrest
PC-3 cells [12]
  Cell cycle effect: triggered G2/M arrest
PC-3 cells [13]; 2 μM
  PC-3 cell morphology: did not obviously affect cell morphology
PC-3 cells [13]; 10 μM
  PC-3 cell morphology: cells were still alive and attached to the culture flask

## CCCNNC(=O)c1ccc(CNC(=O)[C@H](Cc2c[nH]c3ccccc23)NC(=O)c2ccc(OC)cc2)cc1 [Compound 13b, (S)-N-(3-(1H-Indol-3-yl)-1-oxo-1-((4-(2-propylhydrazine-1-carbonyl)benzyl)amino)propan-2-yl)-4-methoxybenzamide]
HDAC1 [2]
  Time dependence of HDAC1 inhibition: time-dependent inhibition
HDAC2 [3]
  Time dependence of HDAC2 inhibition: time-dependent inhibition
HDAC3 [4]
  Time dependence of HDAC3 inhibition: time-dependent inhibition
HDAC1 [5]
  Type of inhibition of HDAC1 (Lineweaver-Burke analysis): mixed inhibition
HDAC2 [6]
  Type of inhibition of HDAC2 (Lineweaver-Burke analysis): mixed inhibition
HDAC3 [7]
  Type of inhibition of HDAC3 (Lineweaver-Burke analysis): mixed inhibition

## NNC(=O)c1ccncc1 [isoniazid]
[14]
  Rate of hepatotoxicity: 0.5–2%
  Rate of lethal hepatotoxicity: 1/25000

## CC(C)C[C@H](NC(=O)[C@H](Cc1ccccc1)NC(=O)c1cnccn1)B(O)O [bortezomib, reference compound]
MV4-11 cells [1]; MV4-11, 6 h treatment
  Effect on p53 degradation upon hydrazide HDAC inhibitor treatment: blocks this degradation
